pIC50: −log10 of the molar value.
Experiments:
DEGS1 = target: T1, DEGS1 (Homo sapiens, UniProt O15121); assay: In vitro DEGS assay with HCT-116 cell homogenates; format: biochemical
T1 sequence (O15121 1-323): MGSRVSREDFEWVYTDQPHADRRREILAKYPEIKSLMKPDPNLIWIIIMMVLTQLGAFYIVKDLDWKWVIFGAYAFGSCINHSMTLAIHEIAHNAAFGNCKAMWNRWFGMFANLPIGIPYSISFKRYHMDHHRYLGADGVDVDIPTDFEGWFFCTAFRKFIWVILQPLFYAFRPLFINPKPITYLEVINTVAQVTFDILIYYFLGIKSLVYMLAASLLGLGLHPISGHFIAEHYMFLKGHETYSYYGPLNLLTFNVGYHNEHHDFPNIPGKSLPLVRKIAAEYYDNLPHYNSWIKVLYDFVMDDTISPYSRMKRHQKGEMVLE
Method in brief: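 HCT-116 cells were treated for 1 or 2 h with test compound, reference inhibitor or DMSO. Cells were homogenized in 5 mM Hepes (pH 7.4) with 50 mM sucrose and kept 10 min on ice, and unbroken cells were removed at 250 × g for 5 min at 4 °C. Homogenate was incubated with 2 mM NADH and 10 μM C8:0-dihydroceramide substrate for 1 h at 37 °C. Lipids were extracted and C8:0-Cer and C8:0-SM quantified by LC-MS/MS; n = 3 independent experiments.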

human recombinant 5-LOX = target: T2, human recombinant 5-LOX (Homo sapiens, UniProt P09917); assay: 5-LOX activity, ferrous oxidation-xylenol orange; format: biochemical
T2 sequence (P09917 1-674): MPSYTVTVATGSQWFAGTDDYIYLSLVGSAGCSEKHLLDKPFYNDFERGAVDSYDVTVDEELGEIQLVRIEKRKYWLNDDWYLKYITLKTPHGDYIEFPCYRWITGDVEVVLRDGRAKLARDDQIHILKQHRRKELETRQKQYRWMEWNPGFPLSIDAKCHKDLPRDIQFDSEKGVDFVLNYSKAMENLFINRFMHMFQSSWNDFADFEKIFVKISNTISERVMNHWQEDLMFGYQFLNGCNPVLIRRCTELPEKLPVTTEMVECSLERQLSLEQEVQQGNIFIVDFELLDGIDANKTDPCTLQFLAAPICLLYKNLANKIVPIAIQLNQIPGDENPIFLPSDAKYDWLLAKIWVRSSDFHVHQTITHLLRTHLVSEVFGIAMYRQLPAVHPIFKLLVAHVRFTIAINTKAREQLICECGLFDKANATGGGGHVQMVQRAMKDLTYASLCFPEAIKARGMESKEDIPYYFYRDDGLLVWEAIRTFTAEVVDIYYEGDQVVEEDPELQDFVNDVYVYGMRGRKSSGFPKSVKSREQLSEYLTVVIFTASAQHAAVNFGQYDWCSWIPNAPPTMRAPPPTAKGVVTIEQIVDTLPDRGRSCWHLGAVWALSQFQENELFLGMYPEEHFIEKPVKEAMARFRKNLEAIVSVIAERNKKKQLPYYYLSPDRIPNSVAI

human recombinant COX-2 = target: T3, human recombinant COX-2 (Homo sapiens, UniProt P35354); assay: COX-2 enzyme activity assay; format: biochemical
T3 sequence (P35354 18-604): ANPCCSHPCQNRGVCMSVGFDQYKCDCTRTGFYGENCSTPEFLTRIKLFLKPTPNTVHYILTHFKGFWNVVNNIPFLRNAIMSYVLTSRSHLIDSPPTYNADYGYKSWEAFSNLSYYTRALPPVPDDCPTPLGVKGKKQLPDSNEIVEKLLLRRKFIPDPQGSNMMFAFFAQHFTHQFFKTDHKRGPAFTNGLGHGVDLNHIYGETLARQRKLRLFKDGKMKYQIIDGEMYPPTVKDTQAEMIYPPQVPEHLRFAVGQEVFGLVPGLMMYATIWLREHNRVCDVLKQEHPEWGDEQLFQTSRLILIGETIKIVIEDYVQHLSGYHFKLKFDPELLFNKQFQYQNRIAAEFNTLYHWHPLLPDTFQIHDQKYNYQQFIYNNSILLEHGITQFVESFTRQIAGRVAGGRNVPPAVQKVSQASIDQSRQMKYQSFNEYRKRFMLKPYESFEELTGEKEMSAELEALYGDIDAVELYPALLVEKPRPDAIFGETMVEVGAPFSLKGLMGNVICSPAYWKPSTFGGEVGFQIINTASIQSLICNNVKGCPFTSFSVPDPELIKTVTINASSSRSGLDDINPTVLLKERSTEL
Method in brief: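 Test compound was preincubated with enzyme in 0.1 M Tris (pH 8.0) containing 5 mM EDTA, 2 mM phenol and 1 µM hematin. Arachidonic acid (5 µM final) was added for 2 min, and 0.1 M HCl stopped the reaction. Stannous chloride in 0.1 M HCl reduced PGG2/PGH2 to PGF2α, quantified by ELISA. IC50 values are mean ± SEM of four or more independent experiments.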

HCT-116 cells [1] = assay: Western blotting of LC3-II, caspase-9 and PARP; format: cell-based, human; conditions: 20 μM for 24 h
Method in brief: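 HCT-116 lysates were prepared in Tris-EDTA with 1% SDS, 2 mM Na3VO4 and protease inhibitors, and protein was quantified by BCA. Equal protein was resolved by SDS-PAGE and probed for LC3, caspase-9, PARP-1 and actin. Caspase-9 activation and PARP cleavage served as apoptosis read-outs and LC3-II as the autophagy read-out. Blots are representative of three or more independent experiments.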

HCT-116 cells [2] = assay: Annexin V / propidium iodide apoptosis, flow cytometry; format: cell-based, human; conditions: 20 μM for 24 h, compared with DMSO-treated controls
Method in brief: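 HCT-116 cells were grown in McCoy's 5A with 10% FBS at 37 °C and 5% CO2. After treatment, floating and attached cells were pooled and stained with an annexin V–fluorescein/propidium iodide kit. Flow cytometry read apoptosis from annexin V (Ex 488, Em 518 nm) and necrosis from PI (Ex 488-540, Em 617 nm). Data are representative of three or more independent experiments.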

HT-29 cells = assay: MTT cell viability assay, HT-29; format: cell-based, human; conditions: time- and dose-dependent
Method in brief: (§1)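 Cells were grown with 10% FBS at 37 °C and 5% CO2: HCT-116 in McCoy's 5A, HT-29 in DMEM. Cells were exposed to test compound at indicated concentrations and times, and viability was read by MTT (mitochondrial dehydrogenase activity) relative to DMSO controls. […] Values are mean SD of at least three independent experiments.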

HCT-116 cells [3] = assay: MTT cell viability assay, HCT-116; format: cell-based, human; conditions: time- and dose-dependent
Method in brief: as §1

[4] = test system: DEGS-1 protein expression in HCT-116 cells; assay: Western blotting of DEGS-1 protein expression; format: cell-based, human; conditions: 10 or 20 μM for 8 or 16 h
Method in brief: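 HCT-116 cells were lysed in Tris-EDTA buffer with 1% SDS, 2 mM Na3VO4 and protease inhibitors. Protein was measured by BCA, and equal amounts were resolved by SDS-PAGE and immunoblotted with anti-DEGS-1 antibody.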

HCT-116 cells [5] = assay: Sphingolipid levels by LC-MS/MS; format: cell-based, human
Method in brief: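 Treated HCT-116 pellets were extracted in methanol/chloroform/water with internal standards (C12:0- and C25:0-ceramide, C17-sphingosine, C17-sphinganine, C12:0-SM), tip-sonicated 20 s, and incubated overnight at 48 °C. An aliquot was taken for total choline phospholipids (enzymatic colorimetric assay). The remainder was hydrolysed with methanolic KOH (37 °C, 2 h) and dried under N2. Positive-mode MRM LC-MS/MS was run, ceramides/sphingoid bases on C18 and SMs on C8; vs DMSO controls, n ≥ 3.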

DEGS = target: T4, DEGS (Rattus norvegicus, UniProt Q5XIF5); assay: DEGS assay with rat liver microsomal fraction; format: biochemical; conditions: rat liver microsomal fraction as source of DEGS; data not shown
T4 sequence (Q5XIF5 1-323): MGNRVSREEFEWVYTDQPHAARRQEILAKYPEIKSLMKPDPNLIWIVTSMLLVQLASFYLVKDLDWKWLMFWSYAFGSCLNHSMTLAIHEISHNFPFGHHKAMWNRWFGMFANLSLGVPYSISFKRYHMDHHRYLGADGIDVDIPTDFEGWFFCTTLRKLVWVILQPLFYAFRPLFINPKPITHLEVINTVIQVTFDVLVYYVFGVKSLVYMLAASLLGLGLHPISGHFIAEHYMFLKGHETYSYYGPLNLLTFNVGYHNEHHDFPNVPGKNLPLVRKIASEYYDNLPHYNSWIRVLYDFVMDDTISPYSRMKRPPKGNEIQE

[6] = test system: colon tumorigenesis induced by AOM and DSS; assay: AOM/DSS-induced colon tumorigenesis in mice; format: in vivo, male Balb/c mice; conditions: 0.022% in diet

## CCCCCCCCCCCCCC1=C([C@@H](O)[C@H](CO)NC(=O)CCCCCCC)C1 [C8-CPPC, C8-cyclopropenylceramide, reference compound]
DEGS1; 1 μM, 1 or 2 h treatment of HCT-116 cells
  inhibition of DEGS1 enzyme activity: ~ 95%

## Cc1c(O)cc2c(c1C)O[C@](C)(CCC[C@H](C)CCC[C@H](C)CCCC(C)C)CC2 [γT, γ-tocopherol]
Human recombinant 5-LOX
  pIC50: < 4.30
  inhibition of 5-LOX at 50 μM: neither γT nor δT at 50 μM inhibited COX-2 or 5-LOX
Human recombinant COX-2
  pIC50: < 4.30
  inhibition of COX-2 at 50 μM: neither γT nor δT at 50 μM inhibited COX-2

## Cc1cc(O)cc2c1O[C@](C)(CCC[C@H](C)CCC[C@H](C)CCCC(C)C)CC2 [δT, δ-tocopherol]
Human recombinant 5-LOX
  inhibition of 5-LOX at 50 μM: neither γT nor δT at 50 μM inhibited COX-2 or 5-LOX
Human recombinant COX-2
  inhibition of COX-2 at 50 μM: neither γT nor δT at 50 μM inhibited COX-2

## Cc1cc(O)cc2c1O[C@](C)(CCC[C@H](C)CCC[C@H](C)CCCC(C)C(=O)O)CC2 (some centres unmarked) [δT-13’-COOH]
DEGS1; 20 μM, 1 h pre-incubation of HCT-116 cells
  inhibition of DEGS1 enzyme activity: ~ 38%
DEGS1; 20 μM, 2 h pre-incubation of HCT-116 cells
  inhibition of DEGS1 enzyme activity: ~ 47%
HCT-116 cells [1]
  LC3-II, a marker of autophagy: increase of LC3-II
HCT-116 cells [2]
  apoptosis (annexin V staining): induced early and late-stage apoptosis
HT-29 cells
  cell viability: decreased the viability
HCT-116 cells [3]
  cell viability: decreased the viability
[4]
  effect on DEGS-1 protein expression: no effect
HCT-116 cells [5]; 20 μM, 2 h incubation, compared with solvent controls
  C16:0-Cer: significant decrease
HCT-116 cells [5]; 10 or 20 μM, 1-16 h
  sphingomyelin species and total SMs: persistent decrease
HCT-116 cells [5]; 10 or 20 μM, after 1-2 h treatment, compared with controls
  total dihydroceramides, individual dhCers and dihydrosphingosine: dose-dependently increased
DEGS
  inhibition of DEGS enzyme activity: failed to inhibit the enzyme activity

## C/C(=C\CC/C(C)=C/CC[C@]1(C)CCc2cc(O)cc(C)c2O1)CC/C=C(\C)C(=O)O [δTE-13’-COOH]
[6]; compared with the control diet
  effect on body weight: no effect
  effect on food intake: no effect
[6]; compared with controls, p < 0.05
  decrease in number of large tumors (> 2 mm^2): 58%
[6]; mean ± SEM, n = 15-17, p < 0.01 vs control diet (4.7 ± 0.3)
  colon tumors per mouse: 3.1 ± 0.3 tumors per mouse
HCT-116 cells [1]
  LC3-II, a marker of autophagy: increase of LC3-II
HCT-116 cells [2]
  apoptosis (annexin V staining): induced early and late-stage apoptosis
HT-29 cells
  cell viability: decreased the viability
HCT-116 cells [3]
  cell viability: decreased the viability
